Shown are actives, neighbours in structure and some others; about 7.1% of the full set was active somewhere.
Cav3 T inh: inhibitors of human Cav3.2 T-type calcium channel. 100,000 tested, 4% active. AID 449739. B-score at 10 µM. O95180. Cav3.2-expressing cells, Fluo-4 calcium fluorescence FDSS; stronger effect = lower value;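 active = single-dose well whose peak fluorescence ratio is a statistical outlier from its plate by either plate-standardised score or position-corrected B-score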
H69AR growth 86K: blocks growth of human H69AR lung tumor cells | viability, % at 10 µM | 85,000 tested, 6% active | H69AR lung tumor viability, ATP luminescence, 72 h; stronger effect = lower value;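 active = viability at or below 40%; inactive = viability above 40%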;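 also: multidrug resistant small cell line overexpressing MRP-1 efflux transporter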
PTEN del growth: growth suppressors of cells with PTEN tumor suppressor deletion; 140,000 tested, 1.2% active; HCT116 PTEN-null viability, CellTiter-Glo, 60 h; stronger effect = lower value; AID 827; viability, % at 10 µM;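 active = viability at or below a set limit, 4 SD under the median of all tested compounds, cut at about 3.7% in these data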;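 also: PTEN knockout HCT116 line with beta catenin targeted HCT116 as companion control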
bCat KO growth: beta-catenin-lacking colon tumor cell growth suppression. viability, % at 10 µM. HCT116 beta-catenin knockout viability, CellTiter-Glo, 60 h; stronger effect = lower value. 140,000 tested, 1.5% active;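 active = viability at or under a set limit, the compound median less 4 SD, cut at about 6% in these data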
HUVEC prolif 384: blocks proliferation of human endothelial cells. 86,000 tested, 1.1% active. viability, % at 10 µM (by protocol). AID 648. HUVEC proliferation, CellTiter-Glo luminescence, 72 h; stronger effect = lower value;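 active = viability at or below 30%; inactive = viability above 30%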
Lung fibro prol: blocks proliferation of human lung fibroblasts; LL 47 human lung fibroblast viability, ATP luminescence; stronger effect = lower value; viability, % at 10 µM; 85,000 tested, 1.1% active;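 active = viability at or below 50% in the single dose screen; inactive = viability above 50%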;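 also: compound exposure lasted 72 h before the ATP readout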
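Signal: luminescent ATP detection, CellTiter-Glo; assay system: LL 47 human lung fibroblasts; input: 1,150 cells/well; incubation: overnight cell rest, 72 h compound treatment at 37 °C; measure: % viability versus median cells-only luminescence; medium: IMEM growth medium with 15% fetal bovine serum; dosing: compound addition at 0.1% DMSO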
Numbers stand for hits; i = inactive; nt = no result given.

SMILES	Cav3 T inh	H69AR growth 86K	PTEN del growth	bCat KO growth	HUVEC prolif 384	Lung fibro prol
COCC(=O)Nc1cccc2ccccc12	i	i	i	i	i	i
CCN(CC)S(=O)(=O)c1ccc(N2CCN(c3cccc(OC)c3)CC2)c([N+](=O)[O-])c1	nt	nt	i	i	nt	nt
Cc1ccc(-n2c(-c3ccc(Br)cc3)c[n+]3c2CCc2ccc4cccnc4c2-3)cc1	i	2.8	0.8	1.5	14	21
CCc1ccc(/C=C/C(=O)C2C(=O)c3ccccc3C2=O)cc1	-3.79	nt	i	i	nt	nt
O=C(CN1CCN(S(=O)(=O)c2ccccc2)CC1)Nc1ccc(Cl)c(Cl)c1	-3.69	nt	i	i	nt	nt
COc1ccccc1N1CCN(C(c2ccccc2)c2nnnn2CCc2ccccc2)CC1 (centres undefined)	i	i	i	i	i	i
CC(C)n1c(O)c(N=NC(=O)Cn2ccc(C(F)(F)F)n2)c2ccccc21	nt	nt	i	i	nt	nt
CSc1nc2ccc(NS(=O)(=O)c3c(Cl)cccc3Cl)cc2s1	nt	nt	i	i	nt	nt
Cc1cccc(-n2c(C)nc3cc(C(=O)NCc4ccc5c(c4)OCO5)ccc32)c1	nt	nt	i	i	nt	nt
CCCCOC(=O)CSc1nc(N)c(C#N)c(-c2ccc(OCC)cc2)c1C#N	i	i	i	i	i	i
Cc1cc(O)c2c(-c3ccccc3)cc(=O)oc2c1	i	39	i	i	i	i
CC(C)SC1=NC(C)(C)C=C(/C=C/c2ccc(Cl)cc2Cl)N1	i	34	i	i	26	i
CC(C)c1nc(SCC(=O)c2ccccc2)c2c(=O)n(C)c(=O)n(C)c2n1	i	nt	i	i	nt	nt
CC(C)(C)C(=O)Nc1nc(C2CCCN2S(=O)(=O)c2ccc(Cl)cc2)cs1 (centres undefined)	-4	i	i	i	i	i
CCOc1ccc(-c2nnn(CC(=O)NCc3ccco3)n2)cc1OCC	i	i	i	i	i	i
Nc1c(C(=O)NCCc2ccc(Cl)cc2)sc2ccc(S(=O)(=O)N3CCCCC3)cc12	nt	nt	i	i	nt	nt
CCOC(=O)c1c(C)oc2ccc(O)c(CN(C)C)c12	i	nt	i	i	i	i
CN(/N=C\c1ccc(O)c(O)c1)c1nc(-c2ccccc2)cc(-c2ccccc2)n1	nt	nt	i	i	nt	nt
CCOC(=O)Cn1c(=O)c2c(nc(N3CCOCC3)n2C)n(C)c1=O	i	i	i	i	i	i
Cc1nc(NC(=O)/C=C/c2ccc(C(C)(C)C)cc2)sc1C(=O)N(C)C	nt	nt	i	i	nt	nt
Cc1ccc(-n2c(Cc3cccn3C)nnc2SCC(=O)N2CCc3ccccc32)cc1	-3.3	nt	i	i	nt	nt
CCNc1nc(NCC)n2c(SCC(=O)N(CC)C3CCCCC3)nnc2n1	nt	nt	i	i	nt	nt
Cc1ccc(S(=O)(=O)N2c3ccccc3-c3c(ssc3=S)C2(C)C)cc1	nt	nt	i	i	nt	nt
S=C(NCCSCc1ccc(Cl)cc1)Nc1ccccc1	nt	nt	i	i	nt	nt
CC(C)(C)n1nnnc1CN(Cc1ccco1)Cc1cc2cc3c(cc2[nH]c1=O)OCO3	i	35	i	i	i	i
SMILES	Cav3 T inh	H69AR growth 86K	PTEN del growth	bCat KO growth	HUVEC prolif 384	Lung fibro prol
COc1cc(CCN2C(=O)c3cccc4cccc(c34)C2=O)c(S(=O)(=O)N2CCC(C)CC2)cc1OC	nt	nt	i	i	nt	nt
Cc1ccccc1S(=O)(=O)Cc1ccc(C(=O)N2CCN(c3ccc(F)cc3)CC2)o1	i	34	i	i	i	i
CC(=O)c1ccc(NC(=O)c2ccn(C(=O)OCC(C)C)n2)cc1	nt	nt	i	i	nt	nt
CC1(C)NC(=O)N(CC(=O)OCC(=O)Nc2cc(S(=O)(=O)N3CCCCC3)ccc2Cl)C1=O	nt	nt	i	i	nt	nt
CC1(C)Cc2ccccc2C(NNC(=O)c2ccccn2)=N1	i	30.5	i	i	i	46.1
Cc1ccc(OCCn2c(=O)cnc3ccccc32)cc1	i	19	i	i	i	i
CCSc1nnc([C@@H]2CCCN2C(=O)OC(C)(C)C)o1	i	i	i	i	i	i
CN1CCN(C2=Cc3ccc(Cl)cc3Sc3ccc(F)cc32)CC1	i	21	i	i	3.8	i
CCc1cccc(CC)c1NC(=O)CN1CC(C)SC1=NC1CCCCC1 (centres undefined)	-5.3	i	i	i	i	i
CCCCNC(=O)c1ccc2c(c1)ncn2C1CCCC1	i	32.7	i	i	i	i
Cc1ccc(-c2nnn(CC(=O)N(c3ccccc3F)C(C(=O)NCC3CCCO3)c3c[nH]c4ccccc34)n2)cc1 (centres undefined)	-7.07	nt	i	i	nt	nt
Cc1[nH]nc2c1C(c1ccc(-c3ccc(Cl)cc3)o1)C(C#N)=C(N)O2 (centres undefined)	nt	nt	0.7	1.3	nt	nt
CSc1nc2ccc(NS(=O)(=O)c3ccc4c(c3)OCCO4)cc2s1	-4.5	i	i	i	i	i
COc1ccc(C(=O)Nc2ccc(Cl)cc2C(=O)NCc2ccco2)cc1	nt	29	i	i	i	i
c1nc(NCCN2CCOCC2)c2c3c(sc2n1)CCCCC3	i	i	i	i	i	i
CCOC(=O)c1[nH]c(C)c(C(=O)Nc2cccc(Cl)c2C)c1C	i	15	i	i	i	i
N#C/C(C(=O)NCc1ccccc1)=C1/N=C(NC(=O)c2cccs2)c2ccccc21	nt	nt	i	i	nt	nt
CS(=O)(=O)N1c2ccccc2[C@]2(Br)C[C@H]3C(=O)N[C@@H](Cc4ccccc4)C(=O)N3[C@H]12	i	nt	nt	nt	nt	nt
CCSc1nc2ccccc2n1C(=O)/C=C/c1ccc(OC)c(OC)c1	nt	nt	i	5.4	nt	nt
CC1=C(C(=O)OCc2ccccc2)C(c2ccccc2OS(=O)(=O)c2ccc([N+](=O)[O-])cc2)NC(=O)N1CCCC(=O)O (centres undefined)	i	nt	nt	nt	nt	nt
Cc1cccc(N2C(=O)CSC2c2cccnc2)c1 (centres undefined)	i	i	i	i	i	i
Cn1c(CNc2nc3ccccc3n2CCN2CCCCC2)nc2ccccc21	i	i	i	i	i	i
COC(=O)C(C)N(C(=O)c1ccc(Cl)cc1)c1c(C)cccc1C (centres undefined)	-6.58	i	i	i	i	i
Cc1ccc(NC(=O)C2CCCN(S(=O)(=O)c3cccs3)C2)cc1 (centres undefined)	i	i	i	i	i	i
CCN(CC)C(=O)C1CCCN(c2ccc([N+](=O)[O-])cc2/C=N/NC(=O)c2cccc(O)c2)C1 (centres undefined)	i	nt	i	i	nt	nt
SMILES	Cav3 T inh	H69AR growth 86K	PTEN del growth	bCat KO growth	HUVEC prolif 384	Lung fibro prol
COc1cc(NS(=O)(=O)c2ccc(C)cc2)c2ncccc2c1	i	4.0	2.3	3.6	i	9.1
COCCn1nnnc1C(c1ccccc1OC)N1CCN(c2ccccc2)CC1 (centres undefined)	i	i	i	i	i	i
CCOC(=O)C1CCCN(C(=O)c2ccc(C)cc2O)C1 (centres undefined)	i	nt	i	i	nt	nt
CNc1ccc(/C=C2\COc3ccccc3C2=O)cc1[N+](=O)[O-]	i	16	i	i	i	i
CCOC(=O)c1cc2c(ccn2-c2ccc(F)cc2)n1CC(=O)N1CCN(C(=O)c2ccco2)CC1	i	21.7	i	i	i	49.4
Cc1[nH]nc(N=CC2=C(O)CC(c3ccco3)CC2=O)c1-c1ccc(Cl)cc1 (centres undefined)	i	22	i	i	i	i
CC(C)=CCC/C(C)=C/CCC(C)NCCN1CCNCC1 (centres undefined)	i	i	1.8	1.8	i	14
Cc1cc(SCC#N)n2nc(C)c(-c3ccc(Cl)cc3)c2n1	i	i	i	i	i	i
CCC(C)c1ccc(NC(=S)NCc2cccs2)cc1 (centres undefined)	-3.2	i	i	i	i	i

Screens as filed in PubChem.
